# Source: PubChem BioAssay (several laboratories)
# SKN-1 inh = inhibitors of C. elegans SKN-1; C. elegans VP596 Pgst-4::GFP/RFP ratio, acrylamide-induced, 24 h; inhibition, % at 21.8 µM; hit rate 0.49% among 360,000;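 active = interference check ratio from 0.5 to 1.5 plus GFP to RFP signal ratio inhibition reaching or exceeding a fixed threshold, cut at about 30% in these data, passing the limit was not always enough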
# DAGLB inh = blocks human DAGLB lipase activity | Q8NCG7 | HEK293T DAGLB membrane lysate, EnzChek fluorogenic substrate | inhibition, % at 5.17 µM | hit rate 0.059% among 340,000; in the data active = inhibition above about 34%
# Target sequence (Q8NCG7 whole entry, looked up): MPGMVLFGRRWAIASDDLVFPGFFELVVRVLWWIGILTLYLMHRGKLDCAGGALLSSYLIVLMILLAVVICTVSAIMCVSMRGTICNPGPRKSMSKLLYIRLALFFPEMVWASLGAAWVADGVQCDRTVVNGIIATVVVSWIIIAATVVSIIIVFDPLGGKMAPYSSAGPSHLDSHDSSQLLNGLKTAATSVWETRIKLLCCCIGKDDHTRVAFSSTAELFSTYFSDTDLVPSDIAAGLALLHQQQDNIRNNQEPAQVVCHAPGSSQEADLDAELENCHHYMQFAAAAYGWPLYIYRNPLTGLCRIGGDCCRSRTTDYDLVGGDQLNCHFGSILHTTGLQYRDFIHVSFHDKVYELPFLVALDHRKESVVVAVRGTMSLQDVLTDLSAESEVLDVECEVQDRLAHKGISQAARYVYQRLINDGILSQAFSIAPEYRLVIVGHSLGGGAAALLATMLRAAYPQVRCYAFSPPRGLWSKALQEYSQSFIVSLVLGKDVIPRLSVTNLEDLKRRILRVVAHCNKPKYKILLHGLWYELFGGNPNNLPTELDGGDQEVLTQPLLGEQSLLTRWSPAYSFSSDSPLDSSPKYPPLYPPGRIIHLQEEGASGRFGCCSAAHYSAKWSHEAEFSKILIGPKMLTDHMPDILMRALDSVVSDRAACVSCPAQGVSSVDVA
# iPSC survival up = hiPSC single-cell survival enhancement | ATPlite luminescence; 100% = ROCK inhibitor wells, 0% = DMSO | survival enhancement, % at 20 µM | hit rate 0.044% among 360,000 | AID 602274; in the data active = survival enhancement above about 18%;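 also: cells exposed to compounds for 16 hours before the ATP read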
# FAS TE block = FAS thioesterase (human) inhibition | recombinant FAS-TE, OMFH fluorogenic substrate, fluorescence endpoint | P49327 | hit rate 0.67% among 360,000 | inhibition, % at 15 µM;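 active = compounds whose normalised, plate-corrected inhibition of enzyme fluorescence in the single-dose primary screen is 50% or more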
# MT1-MMP act inh = MT1-MMP (human) activation inhibition; P50281; HT1080 RFP-PRO-GFP cells, GFP/RFP ratio fluorescence, overnight; percent of plate control window, DMSO zero; GFP/RFP ratio change, % at 20 µM; hit rate 0.061% among 360,000;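 active = GFP/RFP ratio change of at least 30% with cell ATP level not reduced by more than half and red fluorescence within 50% of control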
#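 Assay system: HT1080 RFP-PRO-GFP cells. Benchmarks: DMSO vehicle wells and RFP-L50D-GFP reporter cell wells. Times: overnight cell settling, then overnight compound exposure, 37 °C, 5% CO2. Compound: 20 µM single dose, 1% DMSO. Read-out basis: GFP/RFP fluorescence ratio.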
# FAS-TE inh conf = FAS thioesterase (human) inhibition, confirmation | shares compounds with FAS TE block | recombinant FAS-TE, OMFH fluorogenic substrate, fluorescence | inhibition, % at 15 µM | hit rate 45% among 2,300;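 active = compounds inhibiting the enzyme by at least 50% at 15 µM in any one of the replicates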
# Hits are given with their value; - = inactive; . = no result given. Rows were chosen to be rich in hits. Some 1.3% of all compounds tested hit in one or more screens of this group.
SMILES,SKN-1 inh,DAGLB inh,iPSC survival up,FAS TE block,MT1-MMP act inh,FAS-TE inh conf
CCCCc1ccc(S(=O)(=O)NC(=O)C2(C)CCN2C(=O)CCc2cccs2)cc1 (centres undefined),-,.,-,-,-,.
Cc1ccc(S(=O)(=O)NC(=O)Cn2nnc(-c3ccccc3)c2COc2ccc3ccccc3c2)cc1,-,.,-,-,-,.
CN(C)Cc1csc(Nc2ccc(C(=O)c3ccccc3)cc2)n1,-,.,-,-,-,.
COc1ccccc1/C=C/C1(C(=O)NC2CCCC2)CC(=O)N1c1ccccc1 (centres undefined),-,-,-,-,-,.
CC1(C(=O)NS(=O)(=O)c2ccc(Cl)cc2)CCN1C(=O)Cc1ccsc1 (centres undefined),-,.,-,-,-,.
CN(CC(=O)Nc1ccc(Cl)c(Cl)c1)C(=O)C12CC3CC(CC(C3)C1)C2,-,-,-,54,-,-
N/C(=N\OC(=O)CCC1CCCC1)c1ccc([N+](=O)[O-])cc1,-,-,-,-,-,.
COc1ccc(C(O)c2ncc(-c3cccc(C(F)(F)F)c3)[nH]2)cc1F (centres undefined),-,.,-,-,-,.
CC1=CC(=C(C#N)C#N)c2ccccc2N1C,-,-,-,61,-,-
CCN(CC(=O)NCc1cccs1)S(=O)(=O)c1cccc(C(C)=O)c1,-,-,-,-,-,.
CC(=O)N1CCCC(C)(C(=O)Nc2cccc(OC(C)C)c2)C1 (centres undefined),-,.,-,-,-,.
O=[N+]([O-])c1ccc(S(=O)(=O)Nc2ccc(-c3ccccc3)cc2)cc1,-,-,-,70,-,70
O=S(=O)(Nc1ccc(C(O)(C(F)(F)F)C(F)(F)F)cc1)c1cccc2ccccc12,-,.,-,-,-,.
COC(=O)[C@@]1(C(C)C)N=C(c2cc(OC)c(OC)c(OC)c2)[C@]2(O1)C(=O)N(Cc1ccc(OC)cc1)c1ccc(Br)cc12,-,.,-,53,-,-
CCCN1CCN(CCCNC(=O)CN2C(=O)c3cccnc3Oc3ccc(Cl)cc32)CC1,-,-,-,-,-,.
COc1ccc2c(C)c(Cl)c(=O)oc2c1,-,-,-,-,-,.
N=c1c(S(=O)(=O)c2ccc(Cl)cc2)cc2c(=O)n3ccccc3nc2n1C1CCCC1,-,-,-,65,-,-
CCS(=O)(=O)c1ccc2oc(Nc3ccc(C(C)(C)C)cc3)nc2c1,-,-,-,76,-,52
O=C(N/N=C/c1ccc(Br)o1)/C(=C/c1ccc([N+](=O)[O-])cc1)NC(=O)c1ccccc1,-,-,-,58,-,32
Cc1cc(-c2ccc(/C=N/n3cnnc3)o2)c(C)c([N+](=O)[O-])c1,-,-,-,60,-,39
C[C@H]1CN([C@@H](C)CO)C(=O)CCCn2nncc2CO[C@@H]1CN(C)C(=O)NC1CCCCC1,-,-,-,-,-,.
COc1ccc(C(CC(=O)Nc2cc([N+](=O)[O-])ccc2OC)c2ccccc2)cc1 (centres undefined),-,-,-,61,-,50
CCN1C(=O)[C@@H]2[C@@H](c3ccc(-c4ccc5c(c4)OCO5)c(OC)c3)N3CCCC[C@@]3(C(=O)OC)[C@@H]2C1=O,-,-,-,53,-,-
CCc1nc2ccc(C(=O)N(CC)CCN(C)C)cn2c1N(C)Cc1nccs1,-,.,-,-,-,.
Cc1ccc([N+](=O)[O-])cc1NC(=O)CN(C(=O)c1ccccc1Cl)C1CCCCC1,-,-,-,74,-,-
SMILES,SKN-1 inh,DAGLB inh,iPSC survival up,FAS TE block,MT1-MMP act inh,FAS-TE inh conf
CC(C)(C)OC(=O)NCCc1nnc(S(=O)(=O)Cc2ccc(Cl)cc2Cl)o1,-,-,-,64,-,67
CCN(CC(=O)NCc1ccc(Cl)cc1)C(=O)/C=C/c1ccc(Cl)c([N+](=O)[O-])c1,-,-,-,65,-,-
CC(C)(C)OC(=O)NCCc1nnc(SCc2ccccc2Cl)o1,-,-,-,-,-,.
Cc1cccc(N2C(=O)CC(Sc3nc(-c4ccccc4)c4cc(Cl)ccc4n3)C2=O)c1 (centres undefined),-,-,-,66,-,-
CCN(CC)S(=O)(=O)c1ccc(-n2cnc3cc(C)c(C)cc32)nc1,-,-,-,57,-,61
COC(=O)c1cc(NC(=O)N2c3ccccc3Sc3ccccc32)cc(C(=O)OC)c1,-,-,-,72,-,-
O=C(CN(C(=O)c1cccc([N+](=O)[O-])c1)C1CCCCC1)Nc1ccc(Cl)c([N+](=O)[O-])c1,-,-,-,81,-,-
Cc1ccc(CSc2ccc(-c3ccco3)nn2)cc1,-,-,-,-,-,.
CCOC(=O)CSc1nc(C)cc(C)c1C#N,-,-,-,-,-,.
COc1ccc([N+](=O)[O-])cc1NC(=O)CCCOc1ccccc1,-,-,-,68,-,71
COCCCN(CC(=O)Nc1ccc(N2CCOCC2)cc1)S(=O)(=O)c1ccccc1,-,-,-,-,-,.
CCN1C(=O)[C@H]2[C@@H](c3ccc(-c4ccc(C(C)=O)cc4)c(OC)c3)N[C@@](Cc3ccccc3)(C(=O)OC)[C@H]2C1=O,-,-,-,65,-,-
Oc1ccc(Cl)cc1Sc1cc(Cl)ccc1O,-,-,-,88,-,98
Cc1cccc(CSc2ccc(-c3ccco3)nn2)c1,-,-,-,-,-,.
CC1=C(C(=O)N2CCOCC2)CC(CC(=O)NCCc2ccccn2)C(=O)N1Cc1ccccc1 (centres undefined),-,.,-,-,-,.
CCOC1=C2CN(S(=O)(=O)c3ccc(C)cc3)[C@H](c3cccc4ccccc34)C[C@H]2[C@H]2C(=O)N(c3ccccc3)C(=O)[C@H]2C1,-,.,-,77,-,-
